# Laboratory results reported in ChEMBL document CHEMBL1141264, “Cucurbitane-type triterpenoids from the fruits of Momordica charantia and their cancer chemopreventive effects” (J Nat Prod, 2007).
# Assays:
# [1] = Scavenging activity against NO generation in NOR1-induced cell culture; format: functional
# Method in brief: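 Cultured-cell screen for scavenging of NO released by the NO donor NOR 1. Activity expressed as inhibitory ratio (IR) against NOR 1 action, with glycyrrhizin and carboxy-PTIO as reference compounds.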
# [2] = Cytotoxicity against human Raji cells assessed as cell viability at 1000 mol ratio/TPA relative to control; format: cell-based; details: read-out: Activity
# Method in brief: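 Raji cells stimulated with TPA at 32 pmol (20 ng), taken as 100% positive control. Test compound added at mol ratio to TPA of 1000, 500, 100 or 10 (1000:1 = 32 nmol). EBV-EA induction expressed as % of positive control; Raji cell viability recorded as % at the 1000 ratio. IC50 as mol ratio to TPA inhibiting 50% of control.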
# Mus musculus [3] = organism: Mus musculus; test: Inhibition of DMBA-induced carcinogenesis in mouse assessed as reduction in papilloma bearing mouse after 10 weeks; format: functional; design: scale not given: the % may be the effect or the level left
# Method in brief: (§1)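 Mouse skin two-stage model, DMBA initiation and TPA promotion. Promotion with TPA 1.7 nmol; treated groups received 85 nmol test compound with each TPA application. Read-outs were % of mice bearing papillomas and mean papillomas per mouse, scored at 10 and 20 weeks. Papilloma numbers compared by Student's t-test.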
# Mus musculus [4] = organism: Mus musculus; test: Inhibition of DMBA-induced carcinogenesis in mouse assessed as reduction in papilloma bearing mouse after 20 weeks; format: functional; design: scale not given: the % may be the effect or the level left; method in brief: as §1
# Mus musculus [5] = organism: Mus musculus; test: Inhibition of DMBA-induced carcinogenesis in mouse assessed as number of papillomas per mouse after 10 weeks; format: functional; method in brief: as §1
# Mus musculus [6] = organism: Mus musculus; test: Inhibition of DMBA-induced carcinogenesis in mouse assessed as number of papillomas per mouse after 20 weeks; format: functional; method in brief: as §1
# Raji [7] = test: Inhibition of TPA-induced Epstein-Barr virus early antigen in Raji cells at 10 mol ratio/TPA relative to control; values are per cent of control; details: human gammaherpesvirus 4
# Raji [8] = test: Inhibition of TPA-induced Epstein-Barr virus early antigen in Raji cells at 500 mol ratio/TPA relative to control; values are per cent of control; details: human gammaherpesvirus 4
# Raji [9] = test: Inhibition of TPA-induced Epstein-Barr virus early antigen in Raji cells at 100 mol ratio/TPA relative to control; values are per cent of control; details: human gammaherpesvirus 4
# Raji [10] = test: Inhibition of TPA-induced Epstein-Barr virus early antigen in Raji cells at 1000 mol ratio/TPA relative to control; values are per cent of control; details: human gammaherpesvirus 4
# Mus musculus [11] = test: Inhibition of peroxynitrite-induced carcinogenesis in po dosed mouse skin assessed as incidence of papilloma bearing mouse after 20 weeks; format: functional; design: scale not given: the % may be the effect or the level left
# Method in brief: (§2)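 Mouse back shaved and initiated topically with peroxynitrite (PN) 390 nmol in 1 mM NaOH (0.1 mL). Test compound given orally at 0.0025% in drinking water from 1 week before to 1 week after initiation. From 1 week after initiation, TPA (1 μg, 1.7 nmol) in acetone applied twice weekly. 15 mice per group. Papilloma incidence and papillomas per mouse recorded weekly for 20 weeks; papillomas counted once about 1 mm × 1 mm. Student's t-test used.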
# Mus musculus [12] = test: Inhibition of peroxynitrite-induced carcinogenesis in po dosed mouse skin assessed as reduction in papilloma bearing animals after 20 weeks; format: functional; method in brief: as §2
Compound,inhibitory ratio (IR) against NOR 1 action [1],viability at 1000 mol ratio/TPA [2] [%],Activity (Mus musculus [3]) [%],Activity (Mus musculus [4]) [%],Activity (Mus musculus [5]),Activity (Mus musculus [6]),"level, % of control (Raji [7]) [%]","level, % of control (Raji [8]) [%]","level, % of control (Raji [9]) [%]","level, % of control (Raji [10]) [%]",Activity (Mus musculus [11]) [%],Activity (Mus musculus [12])
C=C(C)/C=C/C[C@@H](C)[C@H]1CC[C@@]2(C)[C@@H]3C=C[C@@]45O[C@@H](OC)[C@]3(CC[C@]12C)[C@@H]4CC[C@H](O)C5(C)C,2,70,33,80,1.7,4,82.7,18.5,60.2,0,,
CO[C@@H]1O[C@]23C=C[C@@H]4[C@@]1(CC[C@]1(C)[C@@H]([C@H](C)C/C=C/C(C)(C)OC)CC[C@@]41C)[C@@H]2CC[C@H](O)C3(C)C,1.9,70,33,80,2.1,3.9,83.9,19,42.4,0,80,4.5
CC1(C)[C@@H](O[C@H]2O[C@H](C(=O)O)[C@@H](O)[C@H](O)[C@H]2O[C@@H]2O[C@H](C(=O)O)[C@@H](O)[C@H](O)[C@H]2O)CC[C@]2(C)[C@H]3C(=O)C=C4[C@@H]5C[C@@](C)(C(=O)O)CC[C@]5(C)CC[C@@]4(C)[C@]3(C)CC[C@@H]12 [GLYCYRRHIZIN],2.2,> 80,,,,,100,63.3,83.3,27.4,,
